The values that follow come from the array DNA melting data of Ke et al. (doi:10.1101/2024.01.08.574731).

A short description of series [1]: folding enthalpy; higher = less favourable; fluorescence melt of hairpins on a sequencing array, two-state fit. The conditions noted are these: sodium 0.088 M. The method, boiled down:
(§1)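 In 50 mM Na-HEPES pH 8.0 containing 25 mM NaCl, hairpins from the library on a sequenced MiSeq flow cell were imaged for Cy3 fluorescence at 2.5 °C steps up to 60 °C, with Cy3 and quencher oligos annealed. After normalisation to pre-quench Cy3 and to control constructs, two-state fits with bootstrapping gave melting temperature and folding enthalpy. Four replicates were combined by inverse-variance weighting, and fitted temperatures were shifted up by 9.35 °C to match UV melts.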

A short description of series [2]: melting temperature; fluorescence melt of hairpins on a sequencing array, two-state fit, raised by 9.35 °C to match UV melts. As to conditions: sodium 0.088 M. A digest of the protocol: as §1

With GCGGGCGGCCGC ((((....)))), the folding enthalpy in series [1] was -42 kcal/mol. For the same sequence, the Tm in series [2] was 59.1 °C.

Regarding GCGGGCGTCCGC ((((....)))), in series [1], the folding enthalpy is -23.6 kcal/mol. Besides, the Tm in series [2] was 58.6 °C.

Take GCGGGCTCGAAAGAGCGC (((..(((....)))))): in series [1], the folding enthalpy was -10.2 kcal/mol. Further, the Tm in series [2] is 55 °C.

Regarding GCGGGGATCCGC ((((....)))), the folding enthalpy in series [1] was -19.9 kcal/mol. The Tm in series [2] amounted to 68.9 °C.

For the sequence GCGGGGCGAAAGCACAGC ((.(.((....)).).)), in series [1], the folding enthalpy was -31.8 kcal/mol. Besides, in series [2], the Tm amounted to 65.4 °C.

Take GCGGGGCGAAAGCCAAGC ((..(((....)))..)): the folding enthalpy in series [1] is -27.7 kcal/mol. Also, the Tm in series [2] is 65 °C.

GCGGGGCGAAAGCCAGGC ((..(((....)))..)): in series [1], the folding enthalpy was -17.5 kcal/mol. For the same sequence, in series [2], the Tm amounted to 59.1 °C.

As to GCGGGGCGAAAGCCGAGC ((..(((....)))..)), the folding enthalpy in series [1] is -24.9 kcal/mol. In addition, in series [2], the Tm is 66.2 °C.

Consider GCGGGGCGCCGC ((((....)))), for which the folding enthalpy in series [1] is -14.7 kcal/mol. The Tm in series [2] worked out at 66.1 °C.

GCGGGGGGAAACCCCCAC (.(((((....))))).): the folding enthalpy in series [1] was -11.2 kcal/mol. In addition, the Tm in series [2] was 46 °C.

Consider GCGGGGGGAAACCCCTGC ((.((((....)))).)), for which the folding enthalpy in series [1] was -31.9 kcal/mol. The Tm in series [2] turned out to be 61.9 °C.

In the case of GCGGGGGGAAACTCCCGC (((((.(....).))))), in series [1], the folding enthalpy is -33.8 kcal/mol. Besides, the Tm in series [2] was 68.4 °C.

For the sequence GCGGGGTTCCGC ((((....)))), the folding enthalpy in series [1] is -18.7 kcal/mol. For the same sequence, the Tm in series [2] is 61.1 °C.

For the sequence GCGGGTGGAAACACCCAC (.(((((....))))).), in series [1], the folding enthalpy was -11.5 kcal/mol. Besides, the Tm in series [2] was 48.7 °C.

For the sequence GCGGGTGGAAACGCCTGC ((.((.(....).)).)), the folding enthalpy in series [1] was -28 kcal/mol. Moreover, the Tm in series [2] was found to be 51.7 °C.

GCGGTACGAAAGTAACGC (((.(((....))).))): the folding enthalpy in series [1] is -38.8 kcal/mol. Besides, the Tm in series [2] came to 67.7 °C.

On to GCGGTAGGAAACTGTCGC (((..((....))..))), for which the folding enthalpy in series [1] is -30.3 kcal/mol. In addition, the Tm in series [2] amounted to 43.8 °C.

For GCGGTATACCGC ((((....)))), the folding enthalpy in series [1] is -27.4 kcal/mol. Moreover, in series [2], the Tm came to 60.7 °C.

On to GCGGTATCGAAAGATCGC (((..(((....)))))), for which the folding enthalpy in series [1] is -24.1 kcal/mol. In series [2], the Tm is 47.1 °C.

In the case of GCGGTCACCCGC ((((....)))), in series [1], the folding enthalpy is -24.6 kcal/mol. The Tm in series [2] was found to be 56.2 °C.

Take GCGGTCCACCGC ((((....)))): the folding enthalpy in series [1] is -26.2 kcal/mol. In addition, in series [2], the Tm was found to be 68.5 °C.

Turning to GCGGTCCCCCGC ((((....)))), the folding enthalpy in series [1] was -21.9 kcal/mol. For the same sequence, the Tm in series [2] stood at 57.7 °C.

GCGGTCGAAAGACGCCGC ((((((....)))..))): the folding enthalpy in series [1] is -19.9 kcal/mol. Besides, in series [2], the Tm amounted to 56.4 °C.

For GCGGTCGCGAAAGCGCGC (((..(((....)))))), the folding enthalpy in series [1] is -16.1 kcal/mol. For the same sequence, the Tm in series [2] was found to be 59.7 °C.

In the case of GCGGTCGGAAACGACCAC (.(((((....))))).), the folding enthalpy in series [1] is -11.6 kcal/mol. Besides, the Tm in series [2] was 48.4 °C.

Regarding GCGGTCGTCCGC ((((....)))), the folding enthalpy in series [1] is -31.1 kcal/mol. Besides, in series [2], the Tm was 56.9 °C.

Turning to GCGGTCTCCGC ((((...)))), the folding enthalpy in series [1] is -29.1 kcal/mol. Moreover, the Tm in series [2] stood at 56.3 °C.

Turning to GCGGTGACCGC ((((...)))), in series [1], the folding enthalpy is -23.6 kcal/mol. The Tm in series [2] stood at 56.6 °C.

Turning to GCGGTGAGCCGC ((((....)))), the folding enthalpy in series [1] is -23 kcal/mol. Further, in series [2], the Tm turned out to be 66.8 °C.

In the case of GCGGTGCCGAAAGGCCGC (((..(((....)))))), the folding enthalpy in series [1] is -19.4 kcal/mol. Further, the Tm in series [2] worked out at 62.3 °C.

Consider GCGGTGCGAAAGCCACGC (((..((....))..))), for which, in series [1], the folding enthalpy was -19.8 kcal/mol. In addition, the Tm in series [2] is 61.5 °C.

With GCGGTGCGAAAGCCCTGC ((.(.((....)).).)), the folding enthalpy in series [1] is -21.2 kcal/mol. Also, the Tm in series [2] came out at 49.5 °C.
